Results from ChEMBL document CHEMBL6083228, “A novel hydrophobic tag leads to the efficient degradation of programmed death-ligand 1” (RSC Med Chem, 2024).
Activity calls are given as the source filed them. The rule behind the calls is not given here.

How the values were obtained:
[1] = target: Programmed cell death 1 ligand 1 (Homo sapiens) (UniProt Q9NZQ7); test: Induction of hydrophobic tag tethering degradation of PD-L1 in human NCI-H460 cells at 10 uM incubated for 24 hrs by Western blot analysis; format: cell-based
Summary of the method: (§1)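 Cells seeded at 1×10^6 per well, incubated overnight, then exposed to DMSO or compound for 24 h. RIPA lysates were denatured at 100 °C for 15 min in SDS-PAGE loading buffer and run on 10% SDS-PAGE. Blots were probed overnight at 4 °C with anti-PD-L1 (1:1000), then a secondary (1:5000), with ECL detection. Bands were semi-quantified by densitometry.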

[2] = target: Programmed cell death 1 ligand 1 (Homo sapiens) (UniProt Q9NZQ7); test: Induction of hydrophobic tag tethering degradation of PD-L1 in human NCI-H460 cells at 1 to 10 uM incubated for 24 hrs by Western blot analysis; format: cell-based; conditions: dose 1-10 µM; summary of the method: as §1
[3] = target: Programmed cell death 1 ligand 1 (Homo sapiens) (UniProt Q9NZQ7); test: Induction of hydrophobic tag tethering degradation of PD-L1 in human NCI-H460 cells at 10 uM by Western blot analysis; format: cell-based; summary of the method: as §1
[4] = target: Programmed cell death 1 ligand 1 (Homo sapiens) (UniProt Q9NZQ7); test: Induction of hydrophobic tag tethering degradation of PD-L1 in human NCI-H460 cells at 10 uM incubated for 24 hrs in presence of MG132 by Western blot analysis; format: cell-based
[5] = target: Programmed cell death 1 ligand 1 (Homo sapiens) (UniProt Q9NZQ7); test: Induction of hydrophobic tag tethering degradation of PD-L1 in human NCI-H460 cells by immunofluorescence analysis; format: cell-based
Summary of the method: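 NCI-H460 cells exposed to compound at various concentrations were fixed in 4% paraformaldehyde for 15 min at room temperature and blocked with 0.5% BSA for 1 h. Anti-PD-L1 (1:200) was applied overnight at 4 °C, then Alexa Fluor 555 donkey anti-rabbit (1:1000) for 30 min in the dark. Nuclei were stained with DAPI and cells imaged by confocal microscopy.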

NCI-H460 [6] = test: Cytotoxicity against human NCI-H460 cells at 0.5 to 10 uM incubated for 24 to 72 hrs by MTT assay; format: functional, cell-based; conditions: dose 0.5-10 µM, time 24-72 hrs
Summary of the method: (§2)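 NCI-H460 cells seeded at 4×10^3 per well in complete RPMI-1640 (10% FBS, 37 °C, 5% CO2), left 24 h, then given DMSO or compound in DMSO. MTT (5 mg mL⁻¹ in PBS) added after 24, 48 and 72 h exposure, 4 h further; formazan dissolved in isopropanol, absorbance at 570 nm. Triplicate; viability relative to DMSO group (100%).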

[7] = target: Programmed cell death 1 ligand 1 (Homo sapiens) (UniProt Q9NZQ7); test: Induction of hydrophobic tag tethering degradation of PD-L1 in human NCI-H460 cells incubated for 24 hrs by Western blot analysis; format: cell-based; conditions: dose 1-10 µM; summary of the method: as §1
[8] = target: Programmed cell death 1 ligand 1 (Homo sapiens) (UniProt Q9NZQ7); test: Induction of hydrophobic tag tethering degradation of PD-L1 in human HT-1080 cells incubated for 24 hrs by Western blot analysis; format: cell-based; conditions: dose 1-10 µM; summary of the method: as §1
NCI-H460 [9] = test: Cytotoxicity against human NCI-H460 cells at 10 uM incubated for 24 to 72 hrs by MTT assay; format: functional, cell-based; conditions: time 24-72 hrs; summary of the method: as §2

Programmed cell death 1 ligand 1 (Homo sapiens), sequence (Q9NZQ7 whole entry): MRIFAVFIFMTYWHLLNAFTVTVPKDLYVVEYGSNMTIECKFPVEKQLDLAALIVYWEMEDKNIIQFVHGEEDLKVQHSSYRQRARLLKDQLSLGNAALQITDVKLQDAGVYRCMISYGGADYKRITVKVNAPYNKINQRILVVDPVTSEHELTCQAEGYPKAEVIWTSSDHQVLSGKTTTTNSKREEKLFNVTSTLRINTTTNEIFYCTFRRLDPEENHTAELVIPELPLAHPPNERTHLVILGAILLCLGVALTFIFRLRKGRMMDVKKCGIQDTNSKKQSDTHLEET

| Structure (SMILES) | Activity [1] | further results |
| --- | --- | --- |
| Cc1c(-c2ccccc2)cccc1-c1ccc(CNCCOCCOCCOCCOCCC(=O)NC(c2ccccc2)c2ccc(C(F)(F)F)cc2)cn1 (centres undefined) | inactive | – |
| Cc1c(COc2ccc(CNCCOCCOCCOCCOCCC(=O)NC(c3ccccc3)c3ccc(C(F)(F)F)cc3)cn2)cccc1-c1ccccc1 (centres undefined) | inactive | – |
| Cc1c(COc2ccc(CNCCOCCOCCOCCOCCC(=O)NC(C3CCCCC3)C3CCCCC3)cn2)cccc1-c1ccccc1 | inactive | – |
| Cc1c(COc2ccc(CNCCOCCOCCC(=O)NC(c3ccccc3)c3ccccc3)cn2)cccc1-c1ccccc1 | Active | Activity [2]: Active; Exhibited Mild Degradation Potency |
| Cc1c(-c2ccccc2)cccc1-c1ccc(CNCCOCCOCCOCCC(=O)NC(c2ccccc2)c2ccccc2)cn1 | Active | – |
| Cc1c(-c2ccccc2)cccc1-c1ccc(CNCCOCCOCCOCCOCCC(=O)NC(c2ccccc2)c2ccccc2)cn1 | Active | – |
| Cc1c(COc2ccc(CNCCOCCOCCOCCOCCOCCC(=O)NC(c3ccccc3)c3ccccc3)cn2)cccc1-c1ccccc1 | inactive | – |
| Cc1c(-c2ccccc2)cccc1-c1ccc(CNCCOCCOCCOCCOCCC(=O)NC(c2ccc(F)cc2)c2ccc(F)cc2)cn1 | inactive | – |
| Cc1c(COc2ccc(CNCCOCCOCCOCCC(=O)NN3CCN(C(c4ccc(F)cc4)c4ccc(F)cc4)CC3)cn2)cccc1-c1ccccc1 | inactive | – |
| Cc1c(COc2ccc(CNCCOCCOCCOCCOCCOCCC(=O)NCCNC(=O)C(C)c3ccc(CC(C)C)cc3)cn2)cccc1-c1ccccc1 (centres undefined) | inactive | – |
| Cc1c(COc2ccc(CNCCOCCOCCC(=O)NC(C3CCCCC3)C3CCCCC3)cn2)cccc1-c1ccccc1 | inactive | – |
| Cc1c(COc2ccc(CNCCOCCOCCOCCOCCC(=O)NN3CCN(C(c4ccc(F)cc4)c4ccc(F)cc4)CC3)cn2)cccc1-c1ccccc1 | inactive | – |
| Cc1c(-c2ccccc2)cccc1-c1ccc(CNCCOCCOCCOCCC(=O)NC(c2ccc(F)cc2)c2ccc(F)cc2)cn1 | inactive | – |
| Cc1c(-c2ccccc2)cccc1-c1ccc(CNCCOCCOCCC(=O)NC(c2ccc(F)cc2)c2ccc(F)cc2)cn1 | inactive | – |
| Cc1c(COc2ccc(CNCCOCCOCCOCCOCCC(=O)NCCNC(=O)C(C)c3ccc(CC(C)C)cc3)cn2)cccc1-c1ccccc1 (centres undefined) | inactive | – |
| Cc1c(-c2ccccc2)cccc1-c1ccc(CNCCOCCOCCOCCC(=O)NC(c2ccccc2)c2ccc(C(F)(F)F)cc2)cn1 (centres undefined) | inactive | – |
| Cc1c(COc2ccc(CNCCOCCOCCOCCC(=O)NCCNC(=O)C(C)c3ccc(CC(C)C)cc3)cn2)cccc1-c1ccccc1 (centres undefined) | inactive | – |

| Structure (SMILES) | Activity [1] | further results |
| --- | --- | --- |
| Cc1c(COc2ccc(CNCCOCCOCCOCCC(=O)NC34CC5CC(CC(C5)C3)C4)cn2)cccc1-c1ccccc1 | inactive | – |
| Cc1c(COc2ccc(CNCCOCCOCCC(=O)NC34CC5CC(CC(C5)C3)C4)cn2)cccc1-c1ccccc1 | inactive | – |
| Cc1c(COc2ccc(CNCCOCCOCCOCCOCCOCCC(=O)NC(C3CCCCC3)C3CCCCC3)cn2)cccc1-c1ccccc1 | inactive | – |
| Cc1c(COc2ccc(CNCCOCCOCCOCCC(=O)NC(C3CCCCC3)C3CCCCC3)cn2)cccc1-c1ccccc1 | inactive | – |
| Cc1c(-c2ccccc2)cccc1-c1ccc(CNCCOCCOCCC(=O)NN2CCN(C(c3ccc(F)cc3)c3ccc(F)cc3)CC2)cn1 | Active | Activity [3]: Time-dependent-effect; Almost No Degradation Activity Observed For 72 Hrs; Activity [4]: Not active; Result Indicates That Degradation Of Pd-L1 Occurs Through Proteosome Pathway; Activity [5]: Dose-dependent-effect; Activity (NCI-H460 [6]): Not active; Exhibited Almost No Cytotoxicity; Activity [7]: Dose-dependent-effect; Activity [8]: Dose-dependent-effect |
| Cc1c(COc2ccc(CNCCOCCOCCOCCC(=O)NC(c3ccccc3)c3ccccc3)cn2)cccc1-c1ccccc1 | Active | Activity [2]: Active; Exhibited Mild Degradation Potency |
| Cc1c(-c2ccccc2)cccc1-c1ccc(CNCCOCCOCCC(=O)NC(c2ccccc2)c2ccc(C(F)(F)F)cc2)cn1 (centres undefined) | inactive | – |
| Cc1c(COc2ccc(CNCCOCCOCCC(=O)NCCNC(=O)C(C)c3ccc(CC(C)C)cc3)cn2)cccc1-c1ccccc1 (centres undefined) | inactive | – |
| Cc1c(COc2ccc(CNCCOCCOCCC(=O)NC(c3ccccc3)c3ccc(C(F)(F)F)cc3)cn2)cccc1-c1ccccc1 (centres undefined) | inactive | – |
| Cc1c(COc2ccc(CNCCOCCOCCOCCOCCOCCC(=O)NC34CC5CC(CC(C5)C3)C4)cn2)cccc1-c1ccccc1 | Active | – |
| Cc1c(-c2ccccc2)cccc1-c1ccc(CNCCOCCOCCOCCC(=O)NN2CCN(C(c3ccc(F)cc3)c3ccc(F)cc3)CC2)cn1 | Active | Activity [3]: Time-dependent-effect; Almost No Degradation Activity Observed For 72 Hrs; Activity [4]: Not active; Result Indicates That Degradation Of Pd-L1 Occurs Through Proteosome Pathway; Activity [5]: Dose-dependent-effect; Activity (NCI-H460 [6]): Not active; Exhibited Almost No Cytotoxicity; Activity [7]: Dose-dependent-effect; Activity [8]: Dose-dependent-effect |
| Cc1c(-c2ccccc2)cccc1-c1ccc(CNCCOCCOCCC(=O)NC(c2ccccc2)c2ccccc2)cn1 | inactive | – |
| Cc1c(COc2ccc(CNCCOCCOCCOCCOCCC(=O)NC34CC5CC(CC(C5)C3)C4)cn2)cccc1-c1ccccc1 | inactive | – |
| Cc1c(COc2ccc(CNCCOCCOCCC(=O)NN3CCN(C(c4ccc(F)cc4)c4ccc(F)cc4)CC3)cn2)cccc1-c1ccccc1 | Active | Activity (NCI-H460 [9]): Active; Exhibited Mild Cytotoxicity; Activity [7]: Dose-dependent-effect |
| Cc1c(-c2ccccc2)cccc1-c1ccc(CNCCOCCOCCOCCOCCC(=O)NN2CCN(C(c3ccc(F)cc3)c3ccc(F)cc3)CC2)cn1 | inactive | – |
| Cc1c(COc2ccc(CNCCOCCOCCOCCOCCC(=O)NC(c3ccccc3)c3ccccc3)cn2)cccc1-c1ccccc1 | Active | – |
